From PubChem BioAssay
FLuc stim CS: affects firefly luciferase, flagging false hits in luciferase stimulation screens; P08659; ATPlite luciferase biochemical, luminescence, 10 min; 0 = ATP-free wells, 1 = DMSO control; activation factor at 10 µM; 200,000 tested, under 10 active;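 active = luciferase activation factor, scaled between plate controls, of at least 2 with compound at 10 µM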
Target sequence (P08659 whole entry, looked up): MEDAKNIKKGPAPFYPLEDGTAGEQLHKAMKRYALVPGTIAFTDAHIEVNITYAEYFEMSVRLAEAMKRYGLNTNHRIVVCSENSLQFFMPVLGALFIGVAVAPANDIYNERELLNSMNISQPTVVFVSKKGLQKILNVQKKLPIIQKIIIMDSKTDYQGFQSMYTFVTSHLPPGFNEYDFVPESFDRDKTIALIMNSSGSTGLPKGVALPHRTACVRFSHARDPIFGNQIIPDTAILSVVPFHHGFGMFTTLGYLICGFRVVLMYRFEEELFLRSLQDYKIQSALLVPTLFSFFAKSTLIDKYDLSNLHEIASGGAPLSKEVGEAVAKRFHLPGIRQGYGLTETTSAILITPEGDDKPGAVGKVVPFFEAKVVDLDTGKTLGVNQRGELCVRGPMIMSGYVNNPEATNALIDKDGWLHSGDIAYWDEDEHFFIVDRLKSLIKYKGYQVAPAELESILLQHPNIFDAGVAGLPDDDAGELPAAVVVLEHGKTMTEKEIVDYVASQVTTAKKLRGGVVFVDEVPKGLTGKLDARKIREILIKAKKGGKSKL
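Material: Luciferase/luciferin reagent mix; Doses: test compounds dosed from 2 mM stocks in 100% DMSO; Schedule: 10 min incubation after luciferase reagent addition, room temperature; Measured by: luminescence from luciferase reaction; Read-out: luminescence gain marking luciferase activators.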
HSP90 refold inh: HSP90 refolding inhibition in rabbit reticulocyte lysate | AID 1789 | luciferase refolding luminescence, 3 h | inhibition, % at 5.6 µM | 290,000 compounds, 0.91% hits;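 active = inhibition above the screen-wide mean plus 3 SD, computed separately per campaign, cut at about 16% in these data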;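 note: inhibitors lower the luminescence because luciferase stays unfolded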
FLuc inh counter: inhibits firefly luciferase, flagging false hits in luciferase inhibition screens; P08659; ATPLite firefly luciferase biochemical luminescence, 10 min; inhibition, % at 10 µM; 200,000 compounds, 1.5% hits;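 active = inhibition above about 50% when tested at 10 µM, limit read from the data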
C8 TRAIL sens: caspase-8 TRAIL sensitization. NB7+C8 cells + TRAIL, ATPlite viability luminescence. inhibition (viability loss, TRAIL sensitization), % at 10 µM. 360,000 compounds, 1% hits;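 active = compounds causing at least 50% loss of cell viability in the single-dose screen, relative to plate controls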
PPC-1+TRAIL kill: compounds killing PPC-1 cancer cells with TRAIL present (potentiator screen, no TRAIL-free arm); PPC-1 cells + TRAIL, ATPLite viability luminescence; cell killing (% activity), % at 4 µM or 5 µM; 220,000 compounds, 0.41% hits; AID 1443;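 active = cell killing above 50% in the first pass at 4 µM, then a duplicate retest at 5 µM averaging 50% or more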
PPC1 cytotox: PPC-1 cell cytotoxicity. AID 1447. 1,200 compounds, 50% hits. PPC-1 viability, ATPlite luminescence, overnight. shares compounds with PPC-1+TRAIL kill. cytotoxicity, % at 5 µM;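 active = reconfirmed compounds whose average cytotoxicity reaches 50% or more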
Large screens that a line does not name were inactive (follow-up assays come after a bar, where shown). This is a sample that favours compounds with a hit; in the whole collection about 2% have one here.

COc1ccc(C2N(C(=O)c3ccccc3)CCN2C(=O)c2ccccc2)cc1	none | PPC1 cytotox inactive
CC(Sc1nnc(C2CC2)n1C1CC1)C(=O)Nc1cccc(S(=O)(=O)N2CCOCC2)c1 (centres undefined)	none (no result: FLuc stim CS, HSP90 refold inh, FLuc inh counter, PPC-1+TRAIL kill)
COc1ccc(NC(=O)c2cccc([N+](=O)[O-])c2)cc1	none
O=C(O)c1ccccc1Oc1ccc(Oc2ccccc2)cc1	none (no result: FLuc stim CS, FLuc inh counter, PPC-1+TRAIL kill)
Cc1ccnc(NC(=O)c2cccs2)c1	none
CCOc1ccc(/C=N/NC(=O)c2[nH]ncc2Br)c(O)c1	FLuc inh counter 91, C8 TRAIL sens 79, PPC-1+TRAIL kill 57 | PPC1 cytotox 56
CC(=O)N=c1sc2nc3ccccc3nc2n1N(C(C)=O)C(C)=O	none | PPC1 cytotox inactive
CCC(CO)Oc1cc(NCc2ccccc2)c2ncn(C(C)C)c2c1 (centres undefined)	none (no result: FLuc stim CS, HSP90 refold inh, FLuc inh counter, PPC-1+TRAIL kill)
NC(=O)Nc1ccc(C(=O)OCC(=O)N(Cc2ccccc2)C2CCS(=O)(=O)C2)cc1 (centres undefined)	none | PPC1 cytotox inactive
S=C(Nc1ccc2c(c1)OCO2)N1CCN(Cc2ccco2)CC1	FLuc inh counter 92, C8 TRAIL sens 60, PPC-1+TRAIL kill 53 | PPC1 cytotox 56
Cc1ccc(C(=O)Nc2nc3c(s2)CCCC3)o1	FLuc inh counter 82, C8 TRAIL sens 65, PPC-1+TRAIL kill 52 | PPC1 cytotox 53
CC(=O)C1=CCC(c2ccccc2)N(S(=O)(=O)c2ccccc2C)C1 (centres undefined)	none (no result: FLuc stim CS, HSP90 refold inh, FLuc inh counter, PPC-1+TRAIL kill)
CC(C)NC(=O)COC(=O)c1ccccc1C(=O)c1ccccc1	none
CC12CCC(=O)N1C(C(=O)NNC(=O)c1ccccc1Cl)CS2 (centres undefined)	none (no result: FLuc stim CS, HSP90 refold inh, FLuc inh counter, PPC-1+TRAIL kill)
C=CCN(CC=C)S(=O)(=O)c1ccc(NC(=O)COc2ccccc2OC)cc1	none | PPC1 cytotox inactive
Cc1c(Cl)cnc(NC(=O)COC(=O)C2CC3CCCC(C2)C3=O)c1Cl (centres undefined)	none (no result: FLuc stim CS, HSP90 refold inh, FLuc inh counter, PPC-1+TRAIL kill)
CC(c1ccco1)N(C(=O)COc1ccc(Cl)cc1Cl)c1ccccn1 (centres undefined)	HSP90 refold inh 42, C8 TRAIL sens 57 | PPC1 cytotox inactive
N#C/C(=C\c1ccc(N2CCOCC2)c([N+](=O)[O-])c1)c1nc2ccccc2[nH]1	none
CC1C2NC(=O)N(Cc3ccccc3)C1(C)Oc1ccccc12 (centres undefined)	none | PPC1 cytotox inactive
Cc1ccc(NC(=O)Cc2cn3ccsc3n2)nc1	none | PPC1 cytotox inactive
CC(=O)Nc1ccc(S(=O)(=O)NC2(C(F)(F)F)C(=O)Nc3c2c(=O)n(C)c(=O)n3C)cc1 (centres undefined)	none | PPC1 cytotox inactive
CCC(NC(=O)c1ccccc1NC(=O)c1ccc(C)cc1)C(=O)O (centres undefined)	none | PPC1 cytotox inactive
Cc1cc(C)cc(C(=O)Oc2cc(C)[nH]c(=O)c2[N+](=O)[O-])c1	none (no result: FLuc stim CS, FLuc inh counter, PPC-1+TRAIL kill)
COc1ccc(NC(=O)c2csc(Cc3ccccc3)n2)cc1	none
CCS/C(N)=N/N=C/c1cc(C)ccc1O	FLuc inh counter 90, C8 TRAIL sens 72, PPC-1+TRAIL kill 62 | PPC1 cytotox 64
CSCCC(NC(=O)c1ccccc1Cl)C(=O)N(C)CC(=O)Nc1ccc(N2CCOCC2)cc1 (centres undefined)	none (no result: FLuc stim CS, HSP90 refold inh, FLuc inh counter, PPC-1+TRAIL kill)
O=C(NCCc1ccccn1)c1cc2ccccc2o1	none (no result: FLuc stim CS, FLuc inh counter, PPC-1+TRAIL kill)
N#Cc1cccc(C(=O)C(=O)N2CCN(c3ccccc3)CC2)c1	none (no result: FLuc stim CS, HSP90 refold inh, FLuc inh counter, PPC-1+TRAIL kill)
O=C1NC[C@@H](CCCCN2C[C@H](Cc3ccccc3)N(CCc3ccc(O)cc3)C(=O)C2=O)N(Cc2ccccc2)C1=O	none (no result: FLuc stim CS, HSP90 refold inh, FLuc inh counter, PPC-1+TRAIL kill)
C=CCOc1ccccc1CNCCNC(=O)c1nonc1N	none
COc1ccccc1C(=O)Nc1ccc(N2CCN(C(C)=O)CC2)cc1	none
COc1ccc(OCC(=O)N/N=C/C=C/c2ccccc2)cc1	FLuc inh counter 81, C8 TRAIL sens 54 | PPC1 cytotox inactive
CC1=NN(c2nc3ccccc3[nH]2)C(=O)/C1=C/N(C)C	FLuc inh counter 94, C8 TRAIL sens 88, PPC-1+TRAIL kill 79 | PPC1 cytotox 79
O=C(N/N=C/c1c(O)ccc2ccccc12)c1[nH]ncc1Br	none
CCOc1ccc(C(=O)N/N=C/c2cccc3cccnc23)cc1	none
CCN(CC)CCNC(=O)c1ccc(NC(=O)C2CC(=O)N(c3ccc4c(c3)OCCO4)C2)cc1 (centres undefined)	none (no result: FLuc stim CS, HSP90 refold inh, FLuc inh counter, PPC-1+TRAIL kill)
O=C(CCC(=O)c1ccc(F)cc1)OCc1nnc(-c2ccc([N+](=O)[O-])cc2)o1	none (no result: FLuc stim CS, HSP90 refold inh, FLuc inh counter, PPC-1+TRAIL kill)
C/C(=N\N=C(/C)c1cccc(N)c1)c1cccc(N)c1	none (no result: FLuc stim CS, HSP90 refold inh, FLuc inh counter, PPC-1+TRAIL kill)
Oc1ccc(Nc2ccc3ccccc3c2)cc1	none (no result: FLuc stim CS, HSP90 refold inh, FLuc inh counter, PPC-1+TRAIL kill)
CC(/C=N/NC(=O)c1ccco1)=C\c1ccccc1	FLuc inh counter 90, C8 TRAIL sens 69, PPC-1+TRAIL kill 63 | PPC1 cytotox 63
